# From PubChem
# Hits are enriched below; roughly 2.5% of the tested compounds scored in any of these assays.
# H9c2 TAG inh: reduces triacylglycerol accumulation in H9c2 cells | inhibition, % at 12.5 µM | 230,000 compounds, 0.66% hits | Nile Red lipid (TAG) fluorescence; cells loaded with 200 µM oleic acid;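 active = pattern-corrected inhibition of lipid staining of at least 50% with the nuclear-stain viability signal not falling by more than 50%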;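 note: 0% = DMSO wells and 100% = triacsin C control wells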
# SMARCA2 activ: SMARCA2 function activation, primary screen; MG213 cells, MMTV-luciferase reporter, dexamethasone, overnight; activation, % at 9.1 µM; 370,000 compounds, 1% hits; AID 652017; in the data active = activation above about 7.8%;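 note: 0% = vehicle wells and 100% = reference activator wells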
# SR-BI DiI inh: blocks mouse SR-BI lipid uptake from DiI-HDL; Q61009; ldlA[mSR-BI] CHO cells, DiI-HDL uptake fluorescence, 3 h; inhibition, % at 12.5 µM; 320,000 compounds, 0.96% hits; AID 488896;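 active = mean replicate inhibition of at least 70% and a set share of replicates each scoring 70 or more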;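 note: 0% = median of neutral control wells and 100% = median of positive control wells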
# Target sequence (Q61009 whole entry, looked up): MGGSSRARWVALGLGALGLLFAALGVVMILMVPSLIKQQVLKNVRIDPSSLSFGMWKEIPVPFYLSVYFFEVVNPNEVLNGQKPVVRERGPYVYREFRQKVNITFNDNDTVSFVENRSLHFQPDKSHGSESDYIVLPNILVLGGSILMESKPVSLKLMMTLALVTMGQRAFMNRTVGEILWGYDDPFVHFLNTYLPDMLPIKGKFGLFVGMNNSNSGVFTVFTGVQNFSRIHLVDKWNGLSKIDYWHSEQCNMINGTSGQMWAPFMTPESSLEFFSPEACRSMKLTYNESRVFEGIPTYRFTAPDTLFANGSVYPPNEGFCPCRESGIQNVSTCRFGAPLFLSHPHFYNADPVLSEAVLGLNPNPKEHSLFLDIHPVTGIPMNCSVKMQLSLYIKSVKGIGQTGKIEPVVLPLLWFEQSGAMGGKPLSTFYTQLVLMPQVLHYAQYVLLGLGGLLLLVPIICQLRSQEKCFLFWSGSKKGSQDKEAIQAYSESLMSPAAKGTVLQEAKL
# Vif inh: inhibitors of HIV Vif. inhibition, % at 7.49 µM. 340,000 compounds, 0.35% hits. HEK293T cells, Vif self-association by quenched fluorescence, imaging, 24 h. AID 602346; in the data active = inhibition above about 50%, passing the limit was not always enough
# SR-BI DiI-HDL act: enhances SR-BI lipid uptake from DiI-HDL | CHO ldlA[mSR-BI] cells, DiI-HDL uptake fluorescence, 3 h; 100 = double the neutral-control signal | activation, % at 12.5 µM | 320,000 compounds, 0.096% hits;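 active = mean replicate activation of at least 60% and every replicate at or above 60%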;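 note: 0% = median plate neutral-control signal and 100% = twice that signal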
#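 material = CHO ldlA[mSR-BI] cells | medium = Ham's F12 with 0.5% BSA, HEPES 25 mM, pH 7.4 | reagent = fluorescent DiI-HDL, 10 µg/mL final | compound dosing = single-point compound dose | incubation = 3 h, 37 °C | measured by = bottom-read fluorescence, 550/595 nm | measure = HDL uptake via cellular fluorescence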
# The depositor's hits bear a star; . = no result given; ! = not active in a repeat.
SMILES,H9c2 TAG inh,SMARCA2 activ,SR-BI DiI inh,Vif inh,SR-BI DiI-HDL act
Cc1nnc2ccc(-c3cccc(NS(=O)(=O)c4ccccc4Cl)c3)nn12,33,0,18,81*,-18
COc1cc2c(cc1NC(=O)CCCCCN1C(=O)CCC1=O)oc1ccccc12,.,4,85*,-10,-85
CCOc1ccc2nc(NCCNC(=O)Nc3ccccc3)c(C#N)cc2c1,22,0,61,57*,-61
COc1ccc(C(=O)c2c(-c3ccc(OC)cc3)oc3ccc(-c4cc(OC)c(OC)c(OC)c4)cc23)cc1,7,0,73*,0,-73
Cc1ccc(C)c(NC(=O)CN(C)C(=O)c2cccc(S(=O)(=O)N3CCCC3)c2)c1,10,0,-7,53*,7
CC(=O)Nc1cccc(NC(=O)Cc2nc(-c3ccccc3)sc2-c2ccc(C)cc2)c1,33,0,60,-6,-60
O=C(/C=C/c1cccc(Cl)c1)NCCc1ccccc1,0,3,.,-4,.
C[C@H]1C(c2ccccc2F)O[C@]2(C[C@H](O)c3ccccc3O2)C[C@@H]1O (stereo partly specified),.,-1,.,.,.
O=C(N[C@H](Cc1ccccc1)C(=O)NCC1CCCO1)[C@H]1O[C@@H](n2ccc(=O)[nH]c2=O)[C@H](O)[C@@H]1O (stereo partly specified),.,3,.,.,.
CCOC(=O)c1cc(OC(=O)c2ccccc2OC)n(-c2ccccc2)n1,.,-5,-16,78*,16
COc1cc(NC(=O)c2ccc(N)nc2)cc(C(=O)Nc2cccc(C(F)(F)F)c2)c1,34,7.9*!,11,-18,-11
C[C@]12Cc3ccccc3C1CC1=N[C@@H](C3CCCCC3)O[C@@]13C[C@@H]2C(=O)N3C1CCN(Cc2ccccc2)CC1 (stereo partly specified),.,-8,.,.,.
CCOC(=O)c1[nH]c2ccc(OC)cc2c1NC(=S)N1CCN(c2cccc(C)c2C)CC1,.,-3,73*,-1,-73
CCC(CO)NCc1cc(OC)c(OCC(=O)NCCc2ccccc2)cc1Br (stereo unspecified),.,8.3*,.,3,.
Cc1cccc(Cl)c1NC(=O)N(C)c1ccccc1,.,-5,.,.,.
COC(=O)C1=C(C)N(C)C(=NCc2ccccc2C(F)(F)F)NC1c1ccc(C(F)(F)F)cc1 (stereo unspecified),.,-1,.,.,.
CCOC(=O)N1CCC(=NNC(=O)c2ccccc2F)CC1,.,11*,8,-5,-8
COc1cc2c(cc1OC)[C@](C)(c1ccccc1)C[C@@H]2NCC=C(C)C,.,0,.,.,.
Cc1cc(C(=O)NCC(=O)OCC(=O)N2CCCCCC2)ccc1[N+](=O)[O-],.,1,-27,-1,27
COc1cc(C(=O)Oc2ccccc2/C=N/NC(=O)c2ccc(Cl)cc2)cc(OC)c1OC,22,-3,117*,-2,-117
Cc1c(CNCCc2ccccc2Cl)c(C(=O)O)c(C)n1-c1ccccc1,.,-2,-169,13,169*
CC(=O)Nc1ccc(NC(=O)COc2cccc3c2OC(C)(C)C3)cc1,-1,2,31,1,-31
C=CCN(CC#Cc1ccc(OC)cc1)CC=C,.,-1,.,.,.
COCCNc1nnc(SCC(=O)Nc2sc3c(c2C(=O)c2ccccc2)CCCC3)s1,.,-5,75*,-3,-75
CCOC(=O)c1nn2c(C(F)(F)F)cc(-c3ccc(OC)cc3)nc2c1Br,5,2,104*,6,-103
SMILES,H9c2 TAG inh,SMARCA2 activ,SR-BI DiI inh,Vif inh,SR-BI DiI-HDL act
Cc1cc(Br)cc(/C=N/NC(=O)c2ccc3c(c2)OCO3)c1O,.,-1,146*,-2,-146
CN[C@H]1C[C@H]2c3[nH]c4cccc(-c5ccccc5)c4c3CCN2C[C@H]1[C@H](C)O,.,3,.,.,.
O=C(Nc1ccccc1C(=O)N1CCCCCC1)c1ccccc1,2,0,18,71*,-18
CSc1nsc(SCC(=O)Nc2cccc(C(C)=O)c2)n1,.,1,15,-3,-15
c1ccc(N2CCN(c3cnccn3)CC2)nc1,-2,0,-10,6,10
CCOC(=O)CN1C(=O)[C@]2(OCCC=C[C@H]2C)c2cc(OC)ccc21,.,-4,.,.,.
COc1ccc(-n2nnnc2-c2ccc(S(C)(=O)=O)cc2Cl)cc1,.,-1,-11,7,11
O=C(NCc1ccccc1)[C@@H]1CCCN1C(=O)[C@H]1CCCN1C(=O)c1ccc(Cl)c(Cl)c1,.,-6,.,.,.
CC(C)CCN(C)C1CCN(C(=O)Nc2ccc(Cl)cc2)CC1,.,0,.,.,.
Cc1ccc(C(=O)N(C)[C@H]2C[C@H]3c4[nH]c5c(-c6ccccc6)cccc5c4CCN3C(=O)[C@H]2[C@H](C)O)cc1,.,-5,.,.,.
CCC(=O)OCCNc1cc(Sc2nccn2C)c2nonc2c1[N+](=O)[O-],69*,-11,-25,-3,25
COc1ccc(OC)c(Nc2nc(-c3sc(C)nc3C)cs2)c1,20,2,64,.,-64
COC(=O)[C@]1(CC(C)C)N[C@H](c2ccc(-c3ccc(F)cc3)c(OC)c2)[C@@H]2C(=O)N(C)C(=O)[C@@H]21,36,2,89*,-5,-89
CCCc1c(C(=O)N/N=C/c2ccccc2OCc2ccc(F)cc2)nnn1-c1nonc1N,.,-3,85*,-2,-85
O=C(Nc1ccc(F)cc1)Nc1ccc(N2CCCC2)c(S(=O)(=O)Nc2ccccc2Cl)c1,.,-8,87*,-10,-87
CCCCc1c(-c2ccccc2OC)ncn1C(C)c1ccc(Cl)cc1 (stereo unspecified),.,-6,.,.,.
COc1ccc(OC)c2[nH]c(=O)c(CCNC(=O)c3ccc(S(=O)(=O)N4CCCC4)cc3)cc12,17,2,34,-1,-34
COc1cc2c(cc1NC(=O)Nc1ccccc1)oc1ccccc12,38,2,89*,-9,-89
CCCc1ccc(-c2cc(C(=O)N/N=C/c3ccc([N+](=O)[O-])o3)c3ccccc3n2)cc1,23,-2,95*,0,-95
COc1cc2c(cc1NC(=O)C(C)Sc1ccc(C)cc1)oc1ccccc12 (stereo unspecified),.,-2,79*,12,-79
O=C(NCC(=O)N1CCN(S(=O)(=O)c2cccs2)CC1)c1ccc(Cl)cc1,4,4,2,58*,-2
COc1ccc([N+](=O)[O-])cc1NC(=O)c1cn(-c2ccc(Cl)cc2)c(=O)c2ccccc12,.,-1,74*,24,-74
COc1ccc(-c2csc(NC(=O)[C@H](C)N3C(=O)C4CC=CCC4C3=O)n2)cc1OC (stereo partly specified),-9,-2,71*,-8,-71
Cc1[nH]c2ccc(C(=O)OCCN(C)C)cc2c1C,-12,1,-13,4,13
COC(=O)c1cc(OC)c(OC)cc1NC(=O)c1cccc(OC)c1OC,-5,3,72*,-14,-72
COc1ccc(-c2cc(=O)c3ccc(O)cc3o2)cc1OC,.,4,.,6,.
COc1cc(/C=N\NC(=O)c2ccc(Cn3nc([N+](=O)[O-])c(Cl)c3C)o2)ccc1O,2,0,46,5,-46
CCc1ccc2[nH]c3nc(SCC(=O)NNC(=O)c4ccc(C(C)(C)C)cc4)nnc3c2c1,-10,2,8,90*,-8
CCOc1ccccc1C(=O)NCC(=O)OCCCOC(=O)CNC(=O)c1ccccc1OCC,6,2,84*,-3,-84
COc1ccc(C2CC(=O)Oc3cc(O)ccc32)cc1 (stereo unspecified),-1,-5,23,5,-23
